Assay outcomes deposited in PubChem by The Scripps Research Institute Molecular Screening Center.
Only some compounds are listed: those with a hit (about 2.8% of all), similar ones and a draw of the others.
PAFAH1B2 FP inh: inhibitors of human PAFAH1B2. inhibition, % at 3.39 µM. hit rate 1.2% among 340,000. recombinant PAFAH1B2, FP-rhodamine activity probe, fluorescence polarization. AID 492953. P68402;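 active = inhibition above the mean of all tested compounds plus 3 SD, cut at about 24% in these data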;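 also: 0% = enzyme with DMSO and 100% = wells lacking PAFAH1B2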
Target sequence (P68402 whole entry, looked up): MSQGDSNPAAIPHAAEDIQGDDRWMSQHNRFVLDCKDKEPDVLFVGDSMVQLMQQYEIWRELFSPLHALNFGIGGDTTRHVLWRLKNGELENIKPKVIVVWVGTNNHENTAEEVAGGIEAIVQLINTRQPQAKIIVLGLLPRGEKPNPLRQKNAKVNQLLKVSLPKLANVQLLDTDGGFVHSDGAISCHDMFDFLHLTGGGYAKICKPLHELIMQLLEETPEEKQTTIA
pPAFAH inh: inhibitors of human plasma PAF acetylhydrolase (pPAFAH); hit rate 1.5% among 330,000; recombinant pPAFAH, FP-rhodamine probe fluorescence polarization; AID 463082; inhibition, % at 3.39 µM; Q13093;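 active = inhibition above the mean inhibition across the screen plus 3 SD, cut at about 25% in these data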;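 also: inhibitors block binding of the rhodamine activity-based probe so polarization drops; 0% = enzyme with DMSO and 100% = wells lacking pPAFAH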
PAFAH2 FP inh: PAFAH2 (human) inhibition; hit rate 0.99% among 340,000; Q99487; inhibition, % at 3.39 µM; AID 492956; recombinant PAFAH2, FP-rhodamine activity probe, fluorescence polarization;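 active = inhibition above the mean over all tested compounds plus 3 SD, cut at about 30% in these data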;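 also: inhibitors block probe labeling of enzyme so polarization drops; 0% = enzyme with DMSO and 100% = wells lacking PAFAH2 protein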
PAFAH1B3 inh: PAFAH1B3 (human) inhibition; AID 492972; recombinant PAFAH1B3, FP-rhodamine probe, fluorescence polarization; hit rate 0.28% among 340,000; Q15102; inhibition, % at 3.39 µM;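 active = inhibition above the screen-wide average of all tested compounds plus 3 SD, cut at about 25% in these data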;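 also: 0% = enzyme with DMSO only and 100% = wells lacking PAFAH1B3 protein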
ARFGAP1 inhibitor: inhibits rat ARF GTPase activating protein 1; Q62848; Arfgap1-stimulated ARF1 GTP hydrolysis, GDP FP detection; inhibition, % at 16.5 µM; hit rate 0.26% among 360,000; AID 651572;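 active = inhibition above a per-plate limit, mean inhibition of low control wells plus 3 SD, cut at about 25% in these data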;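 also: 0% = DMSO wells with enzyme and 100% = wells lacking Arfgap1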
Target sequence (Q62848 1-136 limits assumed): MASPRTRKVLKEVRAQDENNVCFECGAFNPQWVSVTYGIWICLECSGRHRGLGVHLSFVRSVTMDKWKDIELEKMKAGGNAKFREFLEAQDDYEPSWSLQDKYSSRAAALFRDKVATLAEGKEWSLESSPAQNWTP
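Assay system: Rat Arfgap1 GAP domain (His6, aa 1-136), purified enzyme | Buffer or medium: HEPES 25 mM pH 7.5, NaCl 150 mM, MgCl2, DTT | Schedule: GTP hydrolysis reaction 2 h at 25 °C | Signal: FP of antibody-bound GDP Alexa 633 tracer, ex 620/em 688 nm | Measure: Percent inhibition of Arfgap1-stimulated GTP hydrolysis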
ASAP1 inh: ASAP1 ArfGAP inhibition | hit rate 0.19% among 360,000 | Q9ULH1 | ASAP1-stimulated ARF1 GTP hydrolysis, GDP FP detection | inhibition, % at 16.5 µM; in the data active = inhibition above about 25%;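 also: 0% = vehicle with enzyme and substrate and 100% = no enzyme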
Active calls of the source: *; · = not tested or not shown.

SMILES	PAFAH1B2 FP inh	pPAFAH inh	PAFAH2 FP inh	PAFAH1B3 inh	ARFGAP1 inhibitor	ASAP1 inh
O=C(OCC(=O)C12CC3CC(CC(C3)C1)C2)c1ccccn1	25*	-4	0	4	-2	-10
c1ccc(OCCNc2ccn3nc(-c4ccc(OCCN5CCOCC5)cc4)cc3n2)cc1	·	·	·	·	18	22
c1cnc(NCCSSCCNc2ncccn2)nc1	·	·	·	·	0	0
Cc1ccc(S(=O)(=O)NCCC(=O)N2CCCCCCC2)cc1C	-2	1	1	0	1	6
CC(C)(C)c1ccc(N/N=C(\C#N)S(=O)(=O)C(C)(C)C)cc1	14	33*	19	12	5	5
Cn1c(=O)c2c(nc(N3CCOCC3)n2CC(=O)C23CC4CC(CC(C4)C2)C3)n(C)c1=O	27*	3	-5	11	-1	8
COc1ccc(C(C)=O)cc1Cn1c(C)c(C(=O)NCc2ccc(C(C)C)cc2)sc1=O	·	·	·	·	-5	2
COc1ccc(CN(C)Cc2c(O)ccc3cc(Br)ccc23)cc1OC	20	3	-4	5	12	1
NC(=O)COC(=O)C12CC3CC(CC(O)(C3)C1)C2	3	4	9	5	5	-20
COc1ccc(NC(=O)c2c3c(nc4ccccc24)CCC3)cc1S(=O)(=O)N1CCOCC1	1	26*	0	6	-2	3
COc1ccc(CN(C)C(=O)CCC(=O)N2CCN(S(=O)(=O)c3ccc(Cl)cc3)CC2)c(OC)c1	27*	·	-2	0	3	8
CCOC(=O)CSc1ncc(-c2ccc([N+](=O)[O-])cc2)[nH]1	0	31*	-2	2	15	9
COc1ccc(C(C#N)N2CCC(c3ccccc3)=N2)cc1OC (stereo unspecified)	-1	7	-3	7	8	13
CNC(=O)COC(=O)c1cc(-c2ccco2)nc2ccccc12	1	25*	12	7	-5	11
O=C(CSc1ccccn1)C12CC3CC(CC(C3)C1)C2	26*	3	8	1	1	2
COc1ccc(NC(=O)CSCC(=O)N(C)Cc2cccc(OC)c2OC)cc1	-2	-1	1	2	9	2
O=C(Cc1ccc(Cl)cc1Cl)Nc1cccc(S(=O)(=O)Nc2ccccc2F)c1	21	27*	-6	-8	12	10
CC(=O)Nc1ccc(NC(=O)c2cc(=O)c3ccccc3o2)cc1	4	28*	1	5	2	4
Cc1cccc(OCC(=O)OCC(=O)N2CCN(C(=O)c3ccco3)CC2)c1C	3	27*	6	16	4	-1
Cc1ccc(S(=O)(=O)N2CCN(C(=O)N3CCOCC3)C2C)cc1 (stereo unspecified)	4	6	-1	9	-6	-13
Cc1cccc(N2CC(C(=O)Nc3nnc(SCc4ccccn4)s3)CC2=O)c1 (stereo unspecified)	5	27*	9	11	9	1
CC1(C)CC2CC(C)(CN2S(=O)(=O)c2cccc(N)c2)C1 (stereo unspecified)	24*	-3	-4	6	-10	6
COc1ccccc1CNC(=O)N1CCN(S(=O)(=O)c2ccc(Cl)cc2)CC1	30*	5	-11	4	8	13
Cn1cccc1C(=O)OCC(=O)Nc1cc(C(C)(C)C)nn1-c1ccccc1	0	29*	0	-1	8	-2
C/C(CC(=O)NCc1ccccc1Cl)=N/NC(=O)c1ccccn1	6	2	-1	2	-18	-9
SMILES	PAFAH1B2 FP inh	pPAFAH inh	PAFAH2 FP inh	PAFAH1B3 inh	ARFGAP1 inhibitor	ASAP1 inh
Cc1c(C(=O)NCc2ccccc2C(F)(F)F)sc(=O)n1Cc1ccc2c(c1)OCO2	·	·	·	·	0	3
CCCCCCCN=CC1=C(O)CC(c2ccccc2)CC1=O (stereo unspecified)	26*	-2	-7	7	-2	16
CCCCCC1C(=O)C[C@@H]2CCN3C(=O)CCC[C@H]1[C@H]23 (stereo partly specified)	2	3	-4	7	7	8
O[C@H]1CN(CC2CCCCC2)[C@@H](c2ccccc2)C[C@@H]1n1cc(C2CC2)nn1	·	·	·	·	10	0
COc1ccc(S(=O)(=O)NCC(=O)N(CC(=O)NCc2ccccc2)Cc2ccco2)cc1	-3	5	0	0	-3	-6
C#CCOCCOCCOCCNc1nc(N2CCN(C(=O)CCCCCCCCCCNC(=O)Cn3cc(C[C@@H](C)O)nn3)CC2)nc(N2CCN(C(=O)CCCCCCCCCCNC(=O)[C@H](CCCCN)n3cc(CCCC(=O)O)nn3)CC2)n1	-3	25*	-4	-12	1	16
O=C(Nc1cccc([N+](=O)[O-])c1)c1cc2ccccc2cc1O	3	34*	-4	1	0	3
